Experimental findings from ChEMBL document CHEMBL1143781, “Synthesis, in vitro antibacterial and antifungal evaluations of 2-amino-4-(1-naphthyl)-6-arylpyrimidines” (2007) are described below.

In brackets after ≈: the same amount, converted by molar mass.

As usually defined, the MIC is the smallest concentration in the dilution series that meets the test's criterion for growth inhibition.

Common to all, as to type: functional
One test deals with Trichophyton tonsurans. The test is described as follows: Antifungal activity against Trichophyton tonsurans after 7 days. The settings on record: 168 h. A digest of the protocol:
(§1)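 Fungal strains were taken from Sabouraud medium into nutrient broth and grown 3–5 days at 25 °C. They were vortexed 4–5 min with sterile beads, and the suspensions were adjusted to absorbance 0.5 at 500 nm. Eight serial dilutions were made in microplates, and all wells except the positive control received standardized inoculum. MIC was the lowest concentration giving no visible growth.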

Another test has as its system Klebsiella pneumoniae. Kind of test: Antibacterial activity against Klebsiella pneumoniae after 24 hrs by micro-broth dilution technique. An outline of the steps:
(§2)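 Mueller-Hinton broth microdilution. Test compounds were serially diluted two-fold in DMSO. The inoculum was grown in broth overnight at 37 °C, then diluted to a final 10⁵ cfu/ml in the tray. Trays were covered and incubated at 37 °C for about 24 h. MIC was the lowest concentration inhibiting visible growth.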

The subject of the next test is Microsporum. The test is described as follows: Antifungal activity against Microsporum gypseum after 7 days. The settings on record: 168 h. An outline of the steps: as §1
A further test relates to Pseudomonas aeruginosa. The test is described as follows: Antibacterial activity against Pseudomonas aeruginosa after 24 hrs by micro-broth dilution technique. An outline of the steps:
as §2
For orientation: Dilution methods test growth across graded concentrations, often in twofold steps.

The next test deals with Staphylococcus aureus. The test is described as follows: Antibacterial activity against Staphylococcus aureus after 24 hrs by micro-broth dilution technique. A digest of the protocol: as §2
Another test concerns Escherichia coli. Kind of test: Antibacterial activity against Escherichia coli after 24 hrs by micro-broth dilution technique. An outline of the steps: as §2

As for `Nc1nc(-c2ccc([N+](=O)[O-])cc2)cc(-c2cccc3ccccc23)n1`, the MIC is 25 mg/L (≈ 73 µM) against Trichophyton tonsurans; 15.3 mg/L (≈ 44.8 µM) against Klebsiella pneumoniae; 25 mg/L (≈ 73 µM) in the test with Microsporum; 11.9 mg/L (≈ 34.8 µM) with Pseudomonas aeruginosa; 25.6 mg/L (≈ 74.9 µM) against Staphylococcus aureus; 16.6 mg/L (≈ 48.6 µM) with Escherichia coli.
On to `COc1ccc(-c2cc(-c3cccc4ccccc34)nc(N)n2)cc1`, for which the MIC against Trichophyton tonsurans is 25 mg/L (≈ 76.4 µM); against Klebsiella pneumoniae, 9.31 mg/L (≈ 28.4 µM); against Microsporum it was 25 mg/L (≈ 76.4 µM); with Pseudomonas aeruginosa, 10.2 mg/L (≈ 31.2 µM); in the test with Staphylococcus aureus, more than 60 mg/L; against Escherichia coli, more than 60 mg/L.
As for `COc1ccccc1-c1cc(-c2cccc3ccccc23)nc(N)n1`, the MIC against Trichophyton tonsurans was 25 mg/L (≈ 76.4 µM); with Klebsiella pneumoniae it was 8.22 mg/L (≈ 25.1 µM); against Microsporum it was 25 mg/L (≈ 76.4 µM); in the test on Pseudomonas aeruginosa, 9.18 mg/L (≈ 28 µM); with Staphylococcus aureus, more than 60 mg/L; in the test with Escherichia coli, 36 mg/L (≈ 110 µM).
For the compound `Nc1nc(-c2cccc([N+](=O)[O-])c2)cc(-c2cccc3ccccc23)n1`, the MIC in the test on Trichophyton tonsurans came to 25 mg/L (≈ 73 µM); against Klebsiella pneumoniae, 14.3 mg/L (≈ 41.7 µM); against Microsporum, 25 mg/L (≈ 73 µM); with Pseudomonas aeruginosa, 18.2 mg/L (≈ 53.2 µM); against Staphylococcus aureus, 29.1 mg/L (≈ 85 µM); in the test with Escherichia coli it was 19.5 mg/L (≈ 57 µM).
On to `Nc1nc(-c2ccccc2Cl)cc(-c2cccc3ccccc23)n1`, for which the MIC was 25 mg/L (≈ 75.3 µM) against Trichophyton tonsurans; 5.38 mg/L (≈ 16.2 µM) in the test with Klebsiella pneumoniae; 25 mg/L (≈ 75.3 µM) against Microsporum; 6.4 mg/L (≈ 19.3 µM) with Pseudomonas aeruginosa; 40 mg/L (≈ 121 µM) against Staphylococcus aureus; more than 60 mg/L against Escherichia coli.
Consider `Nc1nc(-c2ccc(F)cc2)cc(-c2cccc3ccccc23)n1`, for which the MIC against Trichophyton tonsurans amounted to 2.2 mg/L (≈ 6.98 µM); with Klebsiella pneumoniae it was 2.55 mg/L (≈ 8.09 µM); against Microsporum, 5.9 mg/L (≈ 18.7 µM); against Pseudomonas aeruginosa, 5.45 mg/L (≈ 17.3 µM); in the test on Staphylococcus aureus it was 7.3 mg/L (≈ 23.1 µM); against Escherichia coli, 8.1 mg/L (≈ 25.7 µM).
Take `Nc1nc(-c2cccc(Cl)c2)cc(-c2cccc3ccccc23)n1`: the MIC amounted to 25 mg/L (≈ 75.3 µM) with Trichophyton tonsurans; 6.38 mg/L (≈ 19.2 µM) against Klebsiella pneumoniae; 25 mg/L (≈ 75.3 µM) in the test on Microsporum; 7.42 mg/L (≈ 22.4 µM) in the test on Pseudomonas aeruginosa; 39 mg/L (≈ 118 µM) against Staphylococcus aureus; 41 mg/L (≈ 124 µM) against Escherichia coli.
As for `Nc1nc(-c2ccc(Cl)cc2)cc(-c2cccc3ccccc23)n1`, the MIC turned out to be 2.8 mg/L (≈ 8.44 µM) in the test on Trichophyton tonsurans; 19.8 mg/L (≈ 59.7 µM) with Klebsiella pneumoniae; 5.55 mg/L (≈ 16.7 µM) with Microsporum; 21.9 mg/L (≈ 66 µM) against Pseudomonas aeruginosa; 12.3 mg/L (≈ 37.1 µM) against Staphylococcus aureus; 13.5 mg/L (≈ 40.7 µM) in the test with Escherichia coli.
Regarding `Clc1ccc(COC(Cn2ccnc2)c2ccc(Cl)cc2Cl)c(Cl)c1` (stereo not given) [MICONAZOLE], the MIC against Trichophyton tonsurans and with Microsporum was 0.2 mg/L (≈ 0.481 µM) in each case.
In the case of `CC1(C)S[C@@H]2[C@H](NC(=O)[C@H](N)c3ccccc3)C(=O)N2[C@H]1C(=O)O` [AMPICILLIN], the MIC against Klebsiella pneumoniae is 1.8 mg/L (≈ 5.15 µM); with Pseudomonas aeruginosa, 1.8 mg/L (≈ 5.15 µM); against Staphylococcus aureus, 1 mg/L (≈ 2.86 µM); with Escherichia coli it was 1.65 mg/L (≈ 4.72 µM).
On to `Nc1nc(-c2ccccc2)cc(-c2cccc3ccccc23)n1`, for which the MIC in the test on Trichophyton tonsurans is 25 mg/L (≈ 84.1 µM); against Klebsiella pneumoniae, 5.5 mg/L (≈ 18.5 µM); in the test on Microsporum it was 25 mg/L (≈ 84.1 µM); in the test with Pseudomonas aeruginosa it was 6.59 mg/L (≈ 22.2 µM); against Staphylococcus aureus it was more than 60 mg/L; in the test with Escherichia coli it was 42 mg/L (≈ 141 µM).
